Test results taken from ChEMBL document CHEMBL1129495, “Highly selective bradykinin agonists and antagonists with replacement of proline residues by N-methyl-D- and L-phenylalanine” (J Med Chem, 1996).
Square brackets hold non-standard residues; d marks the D form. Peptide text beside a SMILES is read from it. Phe(4-guanidino) = N=C(N)Nc1ccc(C[C@H](N)C(=O)O)cc1; 2Thi = N[C@@H](Cc1cccs1)C(=O)O; Aib = CC(C)(N)C(=O)O

Legend:
[1] = Inhibitory activity against low affinity binding site of Bradykinin receptor in guinea pig ileum; type: tissue-based; conditions: Cavia porcellus
Method in brief: (§1)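 Fresh rat myometrial or guinea pig ileum membranes (0.3–0.5 mg protein) incubated 30 min at 4 °C with 0.05 nM [3H]BK and increasing peptide concentrations. Buffer: 25 mM TES pH 6.8, 1 µM captopril, 1 mM DTE, bacitracin, BSA. Samples filtered on PEI-treated GF/C and counted. High- and low-affinity IC50s from Tobler–Engel analysis; duplicates.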

[2] = Inhibitory activity against high affinity binding site of Bradykinin receptor in rat uterus membrane was reported.; type: cell membranes; method in brief: as §1
[3] = Inhibitory activity against low affinity binding site of Bradykinin receptor in rat uterus membrane was reported.; type: cell membranes; method in brief: as §1
[4] = organism: Cavia porcellus; assay: Antagonistic activity was evaluated in Guinea pig ileum assay.; type: functional; set-up: scale not given: the % may be the effect or the level left
Method in brief: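 Guinea pig terminal ileum in Tyrode at 37 °C under 0.5 g tension, isotonic recording. Analog added 5 min before a cumulative BK dose–response curve (maximum at 0.3 µM BK). pA2 is the negative log of the antagonist concentration that reduces the effect of a double BK dose to that of a single dose. Means of 3–7 determinations.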

[5] = organism: Cavia porcellus; assay: Antagonistic activity was evaluated in Guinea pig lung strip assay.; type: functional; set-up: scale not given: the % may be the effect or the level left
Method in brief: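 Lower-lobe lung strips (2–3 mm) from guinea pigs (400–600 g) in Krebs–Henseleit at 37 °C under 1 g load, with isometric tension recorded. After 1 h equilibration, peptide was given 5 min before an ED50 dose of BK. Cumulative BK curves covered 0.01–10 µM. pA2 by the van Rossum method.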

[6] = organism: Rattus norvegicus; assay: Agonistic activity was evaluated in Estrus Rat Uterus Assay; type: functional
Method in brief: (§2)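 Uteri from female Wistar rats (180–200 g) given diethylstilbestrol 100 µg/kg sc 16 h before use. Distal horns held in de Jalon solution at 28 °C under 0.5 g resting tension, with isotonic contractions recorded. BK was dosed every 4 min and left in the bath 45 s. Agonist activity by Schild 4-point method, expressed as percent of BK activity.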

[7] = Selectivity for rat uterus is expressed as the ratio RUT/GPI; type: functional
Method in brief: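 Ratio of agonist activity (percent of BK) in estrus rat uterus to that in guinea pig ileum, both from isotonic contraction assays using the Schild 4-point method.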

[8] = organism: Cavia porcellus; assay: Agonistic activity against selectivity for smooth muscle contraction in guinea pig ileum.; type: functional, Muscle tissue
Method in brief: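 Isolated terminal ileum (1.5 cm) from guinea pigs fasted 16 h, in Tyrode at 37 °C. Isotonic contractions recorded under 0.5 g resting tension. Agonist activity measured by Schild 4-point method against BK doses of 1 and 2 nM, expressed as percent of BK activity.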

[9] = organism: Rattus norvegicus; assay: Agonistic activity against selectivity for smooth muscle contraction in rat uterus.; type: functional, Muscle tissue; method in brief: as §2
[10] = Inhibitory activity against high affinity binding site of Bradykinin receptor in guinea pig ileum was reported.; type: tissue-based; conditions: Cavia porcellus; method in brief: as §1

| Molecule | IC50 [1] | IC50 [2] | IC50 [3] | Activity [4] | Activity [5] | Activity [6] | Ratio [7] | Activity [8] | Activity [9] | IC50 [10] |
| --- | --- | --- | --- | --- | --- | --- | --- | --- | --- | --- |
| CN(C(=O)[C@@H]1CCCN1C(=O)[C@@H](N)CCCN=C(N)N)[C@H](Cc1ccccc1)C(=O)NCC(=O)N[C@@H](Cc1ccccc1)C(=O)N[C@@H](CO)C(=O)N1CCC[C@H]1C(=O)N[C@@H](Cc1ccccc1)C(=O)N[C@@H](CCCN=C(N)N)C(=O)O | 1400 nM | 0.3 nM | 57 nM | 0.03% | 0.03% | 0.02% | – | – | – | – |
| CN(C(=O)[C@H](CO)NC(=O)[C@H](Cc1ccccc1)N(C)C(=O)CNC(=O)[C@@H]1C[C@@H](O)CN1C(=O)[C@@H]1CCCN1C(=O)[C@H](CCCN=C(N)N)NC(=O)[C@H](N)CCCN=C(N)N)[C@H](Cc1ccccc1)C(=O)N(C)[C@@H](Cc1ccccc1)C(=O)N[C@@H](CCCN=C(N)N)C(=O)O | – | – | – | 0.005% | 0.5% | 15% | 3000 | – | – | – |
| NC(N)=NCCC[C@@H](N)C(=O)N[C@@H](CCCN=C(N)N)C(=O)N1CCC[C@H]1C(=O)N1C[C@H](O)C[C@H]1C(=O)NCC(=O)N[C@@H](Cc1cccs1)C(=O)N[C@@H](CO)C(=O)N1CCC[C@H]1C(=O)N[C@@H](Cc1cccs1)C(=O)N[C@@H](CCCN=C(N)N)C(=O)O | – | – | – | – | – | – | 30 | 7% | 237% | – |
| CC(C)(NC(=O)[C@@H](Cc1c[nH]c2ccccc12)NC(=O)[C@H](Cc1ccccc1)NC(=O)CNC(=O)[C@@H]1CCCN1C(=O)[C@@H]1CCCN1C(=O)[C@@H](N)CCCN=C(N)N)C(=O)N[C@@H](Cc1ccccc1)C(=O)N[C@@H](CCCN=C(N)N)C(=O)O | – | – | – | – | – | – | 0.442 | 226% | 100% | – |
| CC(C)(NC(=O)[C@@H](Cc1ccccc1)NC(=O)[C@H](Cc1ccccc1)NC(=O)CNC(=O)[C@@H]1CCCN1C(=O)[C@@H]1CCCN1C(=O)[C@@H](N)CCCN=C(N)N)C(=O)N[C@@H](Cc1ccccc1)C(=O)N[C@@H](CCCN=C(N)N)C(=O)O | – | – | – | – | – | – | 0.291 | 426% | 124% | – |
| NC(N)=NCCC[C@H](NC(=O)[C@H](Cc1ccccc1)NC(=O)[C@@H](Cc1ccccc1)NC(=O)CNC(=O)[C@H](Cc1ccccc1)NC(=O)CNC(=O)[C@@H]1CCCN1C(=O)[C@@H]1CCCN1C(=O)[C@@H](N)CCCN=C(N)N)C(=O)O | – | – | – | – | – | – | 100 | 0.3% | 31% | – |
| CN(C(=O)[C@H](CO)NC(=O)[C@H](Cc1cccs1)NC(=O)CNC(=O)[C@@H]1C[C@@H](O)CN1C(=O)[C@@H]1CCCN1C(=O)[C@H](CCCN=C(N)N)NC(=O)[C@H](N)CCCN=C(N)N)[C@H](Cc1ccccc1)C(=O)N[C@@H](Cc1ccccc1)C(=O)N[C@@H](CCCN=C(N)N)C(=O)O | – | – | – | 0.006% | 0.04% | 86% | 10000 | – | – | – |
| CC[C@@H](C)[C@@H](N)C(=O)N[C@@H](CO)C(=O)N[C@@H](CCCN=C(N)N)C(=O)N1CCC[C@H]1C(=O)N1CCC[C@H]1C(=O)NCC(=O)N[C@@H](Cc1ccccc1)C(=O)N[C@@H](CO)C(=O)N1CCC[C@H]1C(=O)N[C@@H](Cc1ccccc1)C(=O)N[C@@H](CCCN=C(N)N)C(=O)O | – | – | – | – | – | – | 25 | 11% | 271% | – |
| CN(C(=O)[C@H](CO)NC(=O)[C@H](Cc1ccccc1)NC(=O)CNC(=O)[C@@H]1CCCN1C(=O)[C@@H]1CCCN1C(=O)[C@H](CCCN=C(N)N)NC(=O)[C@H](N)CCCN=C(N)N)[C@@H](Cc1ccccc1)C(=O)N[C@@H](Cc1ccccc1)C(=O)N[C@@H](CCCN=C(N)N)C(=O)O [listing 1 of 2 here] | 1 nM | – | 33 nM | – | – | – | – | – | – | – |
| CN(C(=O)[C@H](CO)NC(=O)[C@H](Cc1ccccc1)NC(=O)CNC(=O)[C@@H]1CCCN1C(=O)[C@@H]1CCCN1C(=O)[C@H](CCCN=C(N)N)NC(=O)[C@H](N)CCCN=C(N)N)[C@@H](Cc1ccccc1)C(=O)N[C@@H](Cc1ccccc1)C(=O)N[C@@H](CCCN=C(N)N)C(=O)O [listing 2 of 2 here] | – | – | – | 0.07% | 0.08% | 0.5% | – | – | – | – |
| CN(C(=O)[C@@H](N)CCCN=C(N)N)[C@H](Cc1ccccc1)C(=O)N1CCC[C@H]1C(=O)NCC(=O)N[C@@H](Cc1ccccc1)C(=O)N[C@@H](CO)C(=O)N1CCC[C@H]1C(=O)N[C@@H](Cc1ccccc1)C(=O)N[C@@H](CCCN=C(N)N)C(=O)O | 3780 nM | – | 100 nM | 0.15% | 0.05% | 0.15% | – | – | – | 57 nM |
| CN(C(=O)[C@H](CO)NC(=O)[C@H](Cc1ccccc1)NC(=O)CNC(=O)[C@@H]1CCCN1C(=O)[C@@H]1CCCN1C(=O)[C@@H](N)CCCN=C(N)N)[C@H](Cc1ccccc1)C(=O)N[C@@H](Cc1ccccc1)C(=O)N[C@@H](CCCN=C(N)N)C(=O)O | 132 nM | 0.11 nM | 4.8 nM | 0.04% | 1.4% | 136% | 300 | – | – | 1 nM |
| CN(C(=O)[C@H](CO)NC(=O)[C@H](Cc1ccccc1)NC(=O)CNC(=O)[C@@H]1C[C@@H](O)CN1C(=O)[C@@H]1CCCN1C(=O)[C@H](CCCN=C(N)N)NC(=O)[C@H](N)CCCN=C(N)N)[C@H](Cc1ccccc1)C(=O)N(C)[C@@H](Cc1ccccc1)C(=O)N[C@@H](CCCN=C(N)N)C(=O)O [listing 1 of 2 here] | 33 nM | 0.33 nM | 18 nM | – | – | – | – | – | – | – |
| CN(C(=O)[C@H](CO)NC(=O)[C@H](Cc1ccccc1)NC(=O)CNC(=O)[C@@H]1C[C@@H](O)CN1C(=O)[C@@H]1CCCN1C(=O)[C@H](CCCN=C(N)N)NC(=O)[C@H](N)CCCN=C(N)N)[C@H](Cc1ccccc1)C(=O)N(C)[C@@H](Cc1ccccc1)C(=O)N[C@@H](CCCN=C(N)N)C(=O)O [listing 2 of 2 here] | – | – | – | 0.01% | 0.45% | 40% | 4000 | – | – | – |
| CN(C(=O)[C@H](CO)NC(=O)[C@H](Cc1ccccc1)NC(=O)CNC(=O)[C@@H]1CCCN1C(=O)[C@@H]1CCCN1C(=O)[C@@H](N)CCCN=C(N)N)[C@@H](Cc1ccccc1)C(=O)N[C@@H](Cc1ccccc1)C(=O)N[C@@H](CCCN=C(N)N)C(=O)O | 700 nM | – | 500 nM | 0.03% | 0.1% | 0.2% | – | – | – | – |
| CN(C(=O)[C@@H]1CCCN1C(=O)[C@@H](N)CCCN=C(N)N)[C@@H](Cc1ccccc1)C(=O)NCC(=O)N[C@@H](Cc1ccccc1)C(=O)N[C@@H](CO)C(=O)N1CCC[C@H]1C(=O)N[C@@H](Cc1ccccc1)C(=O)N[C@@H](CCCN=C(N)N)C(=O)O | 8000 nM | 0.2 nM | 375 nM | 0.05% | 0.03% | 0.03% | – | – | – | 2.6 nM |
| NC(N)=NCCC[C@H](NC(=O)[C@H](Cc1cccs1)NC(=O)[C@@H]1CCCN1C(=O)[C@H](CO)NC(=O)[C@H](Cc1ccccc1)NC(=O)CNC(=O)[C@@H]1CCCN1C(=O)[C@@H]1CCCN1C(=O)[C@@H](N)CCCN=C(N)N)C(=O)O (H-RPPGFSP[2Thi]R-OH) | – | – | – | – | – | – | 13 | 40% | 500% | – |
| CC(C)(NC(=O)[C@H](CO)NC(=O)[C@H](Cc1ccccc1)NC(=O)CNC(=O)[C@@H]1CCCN1C(=O)[C@@H]1CCCN1C(=O)[C@@H](N)CCCN=C(N)N)C(=O)N[C@@H](Cc1ccccc1)C(=O)N[C@@H](CCCN=C(N)N)C(=O)O (H-RPPGFS[Aib]FR-OH) | – | – | – | – | – | – | 0.13 | 418% | 55% | – |
| NC(N)=NCCC[C@H](NC(=O)[C@H](Cc1cccs1)NC(=O)[C@@H]1CCCN1C(=O)[C@H](CO)NC(=O)[C@H](Cc1cccs1)NC(=O)CNC(=O)[C@@H]1CCCN1C(=O)[C@@H]1CCCN1C(=O)[C@@H](N)CCCN=C(N)N)C(=O)O (H-RPPG[2Thi]SP[2Thi]R-OH) | – | – | – | – | – | – | 5 | 200% | 1000% | – |
| N=C(N)Nc1ccc(C[C@H](NC(=O)[C@H](Cc2ccccc2)NC(=O)[C@@H]2CCCN2C(=O)[C@H](CO)NC(=O)[C@H](Cc2ccccc2)NC(=O)CNC(=O)[C@@H]2CCCN2C(=O)[C@@H]2CCCN2C(=O)[C@@H](N)Cc2ccc(NC(=N)N)cc2)C(=O)O)cc1 (H-[Phe(4-guanidino)]PPGFSPF[Phe(4-guanidino)]-OH) | – | – | – | – | – | – | 0.001 | 2% | 0.001% | – |
| CC(C)(NC(=O)[C@@H](Cc1ccc(Cl)cc1)NC(=O)C(Cc1ccccc1)NC(=O)CNC(=O)[C@@H]1CCCN1C(=O)[C@@H]1CCCN1C(=O)[C@@H](N)CCCN=C(N)N)C(=O)NC(Cc1ccccc1)C(=O)N[C@@H](CCCN=C(N)N)C(=O)O (stereo in doubt) | – | – | – | – | – | – | 0.3 | 321% | 97% | – |
| H-RPPGFSPFK-OH | – | – | – | – | – | – | 0.01 | 20% | 0.2% | – |
